Source: ChEMBL document CHEMBL5223087, “First-in-Class Cyclic Temporin L Analogue: Design, Synthesis, and Antimicrobial Assessment” (J Med Chem, 2021)
Values after ≈ are worked out from the molar mass of the structure shown. Bridge positions count the residues as written; N and C are the ends. Square brackets hold non-standard residues; d marks the D form. Triazole bridges read from a SMILES are 1,4-linked. Peptide text beside a SMILES is read from it. dLys(N3) = [N-]=[N+]=NCCCC[C@@H](N)C(=O)O; Lys(N3) = [N-]=[N+]=NCCCC[C@H](N)C(=O)O; Pra = C#CC[C@H](N)C(=O)O

Columns and labels:
Assay type in all cases: functional
Settings in all cases: time 16-18 hrs
Staphylococcus aureus = assay: Antimicrobial activity against Staphylococcus aureus ATCC 25923 assessed as reduction in bacterial growth incubated for 16 to 18 hrs by microdilution susceptibility test
In short: (§1)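 Broth microdilution in Mueller–Hinton broth. Mid-log bacteria at 1 × 10⁶ CFU/mL final, peptide twofold serial dilutions 100 to 0.78 μM final. Incubated 16–18 h at 37 °C. MIC taken as the lowest concentration giving total (100%) growth inhibition.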

Pseudomonas aeruginosa = assay: Antimicrobial activity against Pseudomonas aeruginosa ATCC 27853 assessed as reduction in bacterial growth incubated for 16 to 18 hrs by microdilution susceptibility test; in short: as §1
Escherichia coli = assay: Antimicrobial activity against Escherichia coli ATCC 25922 assessed as reduction in bacterial growth incubated for 16 to 18 hrs by microdilution susceptibility test; in short: as §1
[1] = test system: Staphylococcus epidermidis; assay: Antimicrobial activity against Staphylococcus epidermidis ATCC 12228 assessed as reduction in bacterial growth incubated for 16 to 18 hrs by microdilution susceptibility test; in short: as §1
Acinetobacter baumannii = assay: Antimicrobial activity against Acinetobacter baumannii ATCC 19606 assessed as reduction in bacterial growth incubated for 16 to 18 hrs by microdilution susceptibility test; in short: as §1
Priestia megaterium = assay: Antimicrobial activity against Bacillus megaterium Bm11 assessed as reduction in bacterial growth incubated for 16 to 18 hrs by microdilution susceptibility test; in short: as §1

MIC (Staphylococcus aureus) [µM] | MIC (Pseudomonas aeruginosa) [µM] | MIC (Escherichia coli) [µM] | MIC [1] [µM] | MIC (Acinetobacter baumannii) [µM] | MIC (Priestia megaterium) [µM] | Compound
100 (≈ 167 µg/mL) | > 100 | – | – | – | – | CC[C@H](C)[C@H](NC(=O)[C@H](CCCNC(=N)N)NC(=O)[C@@H]1CSSC[C@H](NC(=O)[C@H](Cc2ccccc2)NC(=O)[C@H](Cc2c[nH]c3ccccc23)NC(=O)[C@@H]2CCCN2C(=O)[C@@H](NC(=O)[C@@H](N)Cc2ccccc2)C(C)C)C(=O)N[C@@H](CCCCN)C(=O)N[C@@H](Cc2ccccc2)C(=O)N[C@H](CC(C)C)C(=O)N1)C(=O)N[C@@H](CC(C)C)C(N)=O (H-FVPWFCKF[dL]CRIL-NH2; disulfide 6-10)
> 100 | > 100 | > 100 | > 100 | > 100 | > 100 | CC[C@H](C)[C@H](NC(=O)[C@H](CCCNC(=N)N)NC(=O)CNC(=O)[C@@H](CC(C)C)NC(=O)[C@@H]1CCC(=O)NCCCC[C@H](NC(=O)[C@@H]2CCCN2C(=O)[C@@H](NC(=O)[C@@H](N)Cc2ccccc2)C(C)C)C(=O)N[C@@H](Cc2ccccc2)C(=O)N[C@@H](CO)C(=O)N[C@@H](CCCCN)C(=O)N1)C(=O)N[C@@H](CC(C)C)C(N)=O (H-FVPKFSKE[dL]GRIL-NH2; lactam 4-8)
> 100 | > 100 | > 100 | > 100 | > 100 | 100 (≈ 159 µg/mL) | CC[C@H](C)[C@H](NC(=O)[C@H](CCCNC(=N)N)NC(=O)CNC(=O)[C@H]1CCC(=O)NCCCC[C@H](NC(=O)[C@H](Cc2c[nH]c3ccccc23)NC(=O)[C@@H]2CCCN2C(=O)[C@@H](NC(=O)[C@@H](N)Cc2ccccc2)C(C)C)C(=O)N[C@@H](CO)C(=O)N[C@@H](CCCCN)C(=O)N[C@@H](Cc2ccccc2)C(=O)N1)C(=O)N[C@@H](CC(C)C)C(N)=O (H-FVPWKSKF[dE]GRIL-NH2; lactam 5-9)
> 100 | > 100 | > 100 | > 100 | > 100 | – | CC[C@H](C)[C@@H]1NC(=O)[C@H](CCCNC(=N)N)NC(=O)CNC(=O)[C@@H](CC(C)C)NC(=O)[C@H](Cc2ccccc2)NC(=O)[C@H](CCCCN)NC(=O)[C@@H](NC(=O)[C@H](Cc2ccccc2)NC(=O)[C@H](Cc2c[nH]c3ccccc23)NC(=O)[C@@H]2CCCN2C(=O)[C@@H](NC(=O)[C@@H](N)Cc2ccccc2)C(C)C)Cc2cn(nn2)CCCC[C@@H](C(N)=O)NC1=O (H-FVPWF[Pra]KF[dL]GRI[Lys(N3)]-NH2; triazole 6-13)
> 100 | > 100 | > 100 | > 100 | > 100 | – | CC[C@H](C)[C@@H]1NC(=O)[C@H](CCCNC(=N)N)NC(=O)CNC(=O)[C@H](NC(=O)[C@H](Cc2ccccc2)NC(=O)[C@H](CCCCN)NC(=O)[C@H](CO)NC(=O)[C@H](Cc2ccccc2)NC(=O)[C@H](Cc2c[nH]c3ccccc23)NC(=O)[C@@H]2CCCN2C(=O)[C@@H](NC(=O)[C@@H](N)Cc2ccccc2)C(C)C)CCCCNC(=O)CC[C@@H](C(N)=O)NC1=O
> 100 | > 100 | > 100 | > 100 | > 100 | – | CC[C@H](C)[C@@H]1NC(=O)[C@H](CCCNC(=N)N)NC(=O)CNC(=O)[C@@H](CC(C)C)NC(=O)[C@H](Cc2ccccc2)NC(=O)[C@H](CCCCN)NC(=O)[C@@H](NC(=O)[C@H](Cc2ccccc2)NC(=O)[C@H](Cc2c[nH]c3ccccc23)NC(=O)[C@@H]2CCCN2C(=O)[C@@H](NC(=O)[C@@H](N)Cc2ccccc2)C(C)C)CCCCNC(=O)CC[C@@H](C(N)=O)NC1=O (H-FVPWFKKF[dL]GRIE-NH2; lactam 6-13)
> 100 | > 100 | 100 (≈ 160 µg/mL) | > 100 | 100 (≈ 160 µg/mL) | – | CC[C@H](C)[C@H](NC(=O)[C@H](CCCNC(=N)N)NC(=O)CNC(=O)[C@H]1CCCCn2cc(nn2)C[C@H](NC(=O)[C@H](Cc2c[nH]c3ccccc23)NC(=O)[C@@H]2CCCN2C(=O)[C@@H](NC(=O)[C@@H](N)Cc2ccccc2)C(C)C)C(=O)N[C@@H](CO)C(=O)N[C@@H](CCCCN)C(=O)N[C@@H](Cc2ccccc2)C(=O)N1)C(=O)N[C@@H](CC(C)C)C(N)=O (H-FVPW[Pra]SKF[dLys(N3)]GRIL-NH2; triazole 5-9)
> 100 | > 100 | > 100 | > 100 | > 100 | 100 (≈ 172 µg/mL) | CCC(C)[C@H](NC(=O)[C@H](CCCNC(=N)N)NC(=O)[C@]1(C)CCC/C=C/CCC[C@](C)(NC(=O)[C@H](Cc2ccccc2)NC(=O)[C@H](Cc2c[nH]c3ccccc23)NC(=O)[C@@H]2CCCN2C(=O)[C@@H](NC(=O)[C@@H](N)Cc2ccccc2)C(C)C)C(=O)N[C@@H](CCCCN)C(=O)N[C@@H](Cc2ccccc2)C(=O)N[C@H](CC(C)C)C(=O)N1)C(=O)N[C@@H](CC(C)C)C(N)=O (some centres undefined)
> 100 | > 100 | > 100 | > 100 | > 100 | – | CC[C@H](C)[C@H](NC(=O)[C@H](CCCNC(=N)N)NC(=O)CNC(=O)[C@@H](CC(C)C)NC(=O)[C@@H]1CCCCn2cc(nn2)C[C@H](NC(=O)[C@@H]2CCCN2C(=O)[C@@H](NC(=O)[C@@H](N)Cc2ccccc2)C(C)C)C(=O)N[C@@H](Cc2ccccc2)C(=O)N[C@@H](CO)C(=O)N[C@@H](CCCCN)C(=O)N1)C(=O)N[C@@H](CC(C)C)C(N)=O (H-FVP[Pra]FSK[Lys(N3)][dL]GRIL-NH2; triazole 4-8)
> 100 | > 100 | – | > 100 | – | – | CC(C)C[C@H](NC(=O)[C@@H]1CCCCn2cc(nn2)C[C@H](NC(=O)[C@H](CCCCN)NC(=O)[C@H](CO)NC(=O)[C@H](Cc2ccccc2)NC(=O)[C@H](Cc2c[nH]c3ccccc23)NC(=O)[C@@H]2CCCN2C(=O)[C@@H](NC(=O)[C@@H](N)Cc2ccccc2)C(C)C)C(=O)N[C@H](CC(C)C)C(=O)NCC(=O)N[C@@H](CCCNC(=N)N)C(=O)N1)C(N)=O (H-FVPWFSK[Pra][dL]GR[Lys(N3)]L-NH2; triazole 8-12)
> 100 | > 100 | > 100 | > 100 | > 100 | – | CC(C)C[C@H](NC(=O)[C@@H]1CCC(=O)NCCCC[C@H](NC(=O)[C@H](CCCCN)NC(=O)[C@H](CO)NC(=O)[C@H](Cc2ccccc2)NC(=O)[C@H](Cc2c[nH]c3ccccc23)NC(=O)[C@@H]2CCCN2C(=O)[C@@H](NC(=O)[C@@H](N)Cc2ccccc2)C(C)C)C(=O)N[C@H](CC(C)C)C(=O)NCC(=O)N[C@@H](CCCNC(=N)N)C(=O)N1)C(N)=O (H-FVPWFSKK[dL]GREL-NH2; lactam 8-12)
> 100 | > 100 | > 100 | > 100 | > 100 | 100 (≈ 159 µg/mL) | CC(C)C[C@H](NC(=O)[C@@H]1CCC(=O)NCCCC[C@H](NC(=O)[C@H](Cc2c[nH]c3ccccc23)NC(=O)[C@@H]2CCCN2C(=O)[C@@H](NC(=O)[C@@H](N)Cc2ccccc2)C(C)C)C(=O)N[C@@H](CO)C(=O)N[C@@H](CCCCN)C(=O)N[C@@H](Cc2ccccc2)C(=O)N[C@H](CC(C)C)C(=O)NCC(=O)N[C@@H](CCCNC(=N)N)C(=O)N1)C(N)=O (H-FVPWKSKF[dL]GREL-NH2; lactam 5-12)
